Data set [1] addresses T1, Corticotropin-releasing factor receptor 1 (Rattus norvegicus, UniProt P35353).
T1 sequence (P35353 whole entry): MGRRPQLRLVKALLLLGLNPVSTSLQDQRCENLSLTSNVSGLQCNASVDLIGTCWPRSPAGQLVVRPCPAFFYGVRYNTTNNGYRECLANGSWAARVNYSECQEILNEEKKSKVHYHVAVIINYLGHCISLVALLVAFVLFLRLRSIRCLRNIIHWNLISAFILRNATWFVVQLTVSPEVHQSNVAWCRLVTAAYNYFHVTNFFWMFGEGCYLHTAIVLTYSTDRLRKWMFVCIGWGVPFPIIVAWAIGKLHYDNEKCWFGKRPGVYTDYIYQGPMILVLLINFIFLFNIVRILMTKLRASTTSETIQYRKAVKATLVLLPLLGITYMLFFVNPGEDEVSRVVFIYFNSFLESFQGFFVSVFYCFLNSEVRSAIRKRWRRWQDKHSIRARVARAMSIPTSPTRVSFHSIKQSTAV
In words: (§1) Inhibition of [125I]ovine-CRF binding to corticotropin releasing factor receptor 1. In a few lines: (§2)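 CRF1 source is rat frontal cortex membranes (25 µg/well), washed by homogenization and 32000g spins. Incubated with 150 pM [125I]ovine-CRF for 2 h at 21 °C in 50 mM Hepes pH 7.0 with MgCl2, EGTA, protease inhibitors, Triton X-100, bacitracin and ovalbumin. Separated by filtration on PEI-treated GF/B filters and gamma counted. Nonspecific binding defined with 1 µM DMP696.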

Data set [2] can be described thus: Mean free plasma concentration was determined in the defensive withdrawal model of rats after oral administration; Dose 3 mg/kg. Set-up: dose 3 mg/kg, route oral. Type of data set: ADME, organism-based. To be noted: rat, in vivo.
Data set [3] in a line: Bioavailability in Beagle dogs. Type of data set: ADME, organism-based, Canis lupus familiaris. To be noted: dog, in vivo, read-out: Bioavailabiility. In a few lines:
(§3)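 Beagle dogs dosed iv at 1.0 mg/kg (n = 2) in propylene glycol:water:N,N-dimethylacetamide 80:10:10, or po at 5.0 mg/kg (n = 2) in Labrafil:ethanol:Tween 80 85:10:5. Blood drawn by jugular venipuncture at 0–24 h (iv from 0.1 h, po from 0.5 h). Plasma stored at -20 °C, levels measured by LC/MS/MS.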

For data set [4], the target named is Cannabinoid receptor 1 (Homo sapiens) (UniProt P21554). As to the kind of experiment: Inhibition of Cannabinoid receptor 1 at 10 uM.
Cannabinoid receptor 1 (Homo sapiens), sequence (P21554 whole entry): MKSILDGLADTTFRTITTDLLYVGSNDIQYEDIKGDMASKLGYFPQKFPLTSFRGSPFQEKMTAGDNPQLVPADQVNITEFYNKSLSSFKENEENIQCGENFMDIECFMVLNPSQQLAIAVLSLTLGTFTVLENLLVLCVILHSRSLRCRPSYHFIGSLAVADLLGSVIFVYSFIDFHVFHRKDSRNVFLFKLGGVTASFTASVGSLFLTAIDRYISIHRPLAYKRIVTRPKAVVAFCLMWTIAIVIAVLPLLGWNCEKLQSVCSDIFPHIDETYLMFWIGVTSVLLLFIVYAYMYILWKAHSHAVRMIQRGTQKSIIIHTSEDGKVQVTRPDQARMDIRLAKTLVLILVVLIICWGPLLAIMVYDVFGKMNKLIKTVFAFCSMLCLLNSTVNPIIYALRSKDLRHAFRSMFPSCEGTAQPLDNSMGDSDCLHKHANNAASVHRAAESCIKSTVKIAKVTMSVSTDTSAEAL
Data set [5] is described as follows: Mean free plasma concentration was determined in the defensive withdrawal model of rats after oral administration; Dose 10 mg/kg. On the set-up: dose 10 mg/kg, route oral. Type of data set: ADME, organism-based. To be noted: rat, in vivo.
Data set [6] is described as follows: Half life in Beagle dogs. It is filed as ADME, Canis lupus familiaris. Conditions: dog, in vivo. In a few lines:
as §3

Data set [7] deals with Vasopressin V1 receptor (Homo sapiens) (UniProt P37288+P47901). In words: Inhibition of Vasopressin V1 receptor at 10 uM. It is filed as protein assay.
Vasopressin V1 receptor (Homo sapiens), sequence (P37288 whole entry, looked up): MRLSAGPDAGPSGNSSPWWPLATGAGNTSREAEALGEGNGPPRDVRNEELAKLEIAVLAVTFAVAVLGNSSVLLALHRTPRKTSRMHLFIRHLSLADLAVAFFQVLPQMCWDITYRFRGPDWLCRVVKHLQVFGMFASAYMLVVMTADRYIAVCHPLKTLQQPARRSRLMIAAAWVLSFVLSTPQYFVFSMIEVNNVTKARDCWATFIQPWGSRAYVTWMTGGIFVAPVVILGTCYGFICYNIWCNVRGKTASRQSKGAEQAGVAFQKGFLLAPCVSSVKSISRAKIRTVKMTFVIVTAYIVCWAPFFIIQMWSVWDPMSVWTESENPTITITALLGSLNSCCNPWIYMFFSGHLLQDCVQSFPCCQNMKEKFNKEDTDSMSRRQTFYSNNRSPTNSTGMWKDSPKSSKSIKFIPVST
Vasopressin V1 receptor (Homo sapiens), sequence (P47901 whole entry, looked up): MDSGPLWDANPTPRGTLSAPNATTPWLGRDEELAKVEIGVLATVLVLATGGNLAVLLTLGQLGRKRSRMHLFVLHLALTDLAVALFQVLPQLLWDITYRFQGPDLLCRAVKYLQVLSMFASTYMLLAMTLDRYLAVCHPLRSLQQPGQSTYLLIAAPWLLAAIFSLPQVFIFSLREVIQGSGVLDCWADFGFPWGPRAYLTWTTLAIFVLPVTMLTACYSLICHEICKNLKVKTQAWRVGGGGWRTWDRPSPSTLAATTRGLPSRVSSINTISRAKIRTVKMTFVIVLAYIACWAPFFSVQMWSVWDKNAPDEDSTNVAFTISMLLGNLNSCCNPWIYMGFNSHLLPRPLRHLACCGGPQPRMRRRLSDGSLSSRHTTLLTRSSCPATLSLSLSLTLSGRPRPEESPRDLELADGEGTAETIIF
Data set [8] in a line: Mean total plasma concentration was determined in the defensive withdrawal model of rats after oral administration; Dose 1 mg/kg. Type of data set: ADME, organism-based. Set-up: dose 1 mg/kg, route oral. Conditions: rat, in vivo, read-out: Mean total plasma concentration.
Data set [9] is described as follows: Mean total plasma concentration was determined in the defensive withdrawal model of rats after oral administration; Dose 10 mg/kg. Type of data set: ADME, organism-based. On the set-up: dose 10 mg/kg, route oral. Conditions: rat, in vivo, read-out: Mean total plasma concentration.
Data set [10] addresses Corticotropin releasing factor receptor (Rattus norvegicus, UniProt P47866+P35353). As to the kind of experiment: Inhibition of corticotropin releasing factor-induced ACTH release from rat pituitary cells. Conditions: pituitary gland cell. It is filed as functional, cell-based. The gist of the method: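 Cultured rat pituitary cells stimulated with 0.3 nM CRF, with inhibition of ACTH release measured across a concentration range to give IC50; n = 3.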

Data set [11] addresses T2, Corticotropin-releasing factor receptor 1 (Rattus norvegicus) (UniProt P35353).
T2 sequence (whole entry): T1 sequence (P35353 whole entry)
In words: Percent occupancy of corticotropin releasing factor receptor 1 in defensive withdrawal model in rats after oral administration; Dose 3 mg/kg. Type of data set: organism-based. On the set-up: dose 3 mg/kg. Conditions: at 3 mg/kg. The gist of the method:
(§4)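 After oral dosing at 1, 3 or 10 mg/kg in the defensive withdrawal rats, CRF1 occupancy in parietal cortex measured by ex vivo autoradiography; n = 5.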

Data set [12] in a line: Mean free plasma concentration was determined in the defensive withdrawal model of rats after oral administration; Dose 1 mg/kg. Type of data set: ADME, organism-based. On the set-up: dose 1 mg/kg, route oral. Conditions: rat, in vivo.
Data set [13] deals with T2, Corticotropin-releasing factor receptor 1 (Rattus norvegicus). As to the kind of experiment: Percent occupancy of corticotropin releasing factor receptor 1 in defensive withdrawal model in rats after oral administration; Dose 1 mg/kg. Set-up: dose 1 mg/kg. To be noted: at 1 mg/kg. Type of data set: functional, organism-based. The gist of the method: as §4
Data set [14] relates to Rattus norvegicus. In words: Percent decrease in exit latency was determined in the defensive withdrawal model of rats after oral administration; Dose 3 mg/kg. Type of data set: functional. In a few lines:
(§5)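 Male Sprague–Dawley rats (180–300 g) dosed po at 1, 3 or 10 mg/kg in 0.25% methocel suspension, 1 h before testing. Each rat placed in a darkened chamber inside a brightly lit open field; latency to emerge timed. Result expressed as % decrease versus vehicle, n = 8 per dose.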

The nature of data set [15]: Volume of distribution in Beagle dogs. It is filed as ADME, organism-based, Canis lupus familiaris. To be noted: dog, in vivo. The gist of the method: as §3
In data set [16] the target is T2, Corticotropin-releasing factor receptor 1 (Rattus norvegicus). In words: Percent occupancy of corticotropin releasing factor receptor 1 in defensive withdrawal model in rats after oral administration; Dose 10 mg/kg. Type of data set: organism-based. Set-up: dose 10 mg/kg. To be noted: at 10 mg/kg. The gist of the method: as §4
Data set [17] concerns Rattus norvegicus. In words: Percent decrease in exit latency was determined in the defensive withdrawal model of rats after oral administration; Dose 1 mg/kg. It is filed as functional. In a few lines: as §5
A short description of data set [18]: Clearance in Beagle dogs. Type of data set: ADME, organism-based, Canis lupus familiaris. Conditions: dog, in vivo. The gist of the method: as §3
Data set [19] has as its target T3, Adenosine receptor A3 (Homo sapiens) (UniProt P0DMS8).
T3 sequence (whole entry): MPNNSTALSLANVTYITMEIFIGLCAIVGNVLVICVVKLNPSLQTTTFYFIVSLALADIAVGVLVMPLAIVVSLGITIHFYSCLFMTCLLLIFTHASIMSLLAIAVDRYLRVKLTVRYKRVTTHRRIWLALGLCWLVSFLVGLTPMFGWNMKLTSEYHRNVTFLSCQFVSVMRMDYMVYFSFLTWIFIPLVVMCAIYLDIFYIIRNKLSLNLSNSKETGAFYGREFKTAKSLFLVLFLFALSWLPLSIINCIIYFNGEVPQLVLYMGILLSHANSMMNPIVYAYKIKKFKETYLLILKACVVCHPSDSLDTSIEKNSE
As to the kind of experiment: Inhibition of Adenosine A3 receptor at 10 uM.

Data set [20] is described as follows: Mean total plasma concentration was determined in the defensive withdrawal model of rats after oral administration; Dose 3 mg/kg. Conditions: rat, in vivo, read-out: Mean total plasma concentration. On the set-up: dose 3 mg/kg, route oral. It is filed as ADME, organism-based.
Data set [21] relates to Rattus norvegicus. As to the kind of experiment: Percent decrease in exit latency was determined in the defensive withdrawal model of rats after oral administration; Dose 10 mg/kg. It is filed as functional. In a few lines: as §5
For data set [22], the target named is T4, Corticotropin-releasing factor receptor 1 (Homo sapiens, UniProt P34998).
T4 sequence (P34998 whole entry): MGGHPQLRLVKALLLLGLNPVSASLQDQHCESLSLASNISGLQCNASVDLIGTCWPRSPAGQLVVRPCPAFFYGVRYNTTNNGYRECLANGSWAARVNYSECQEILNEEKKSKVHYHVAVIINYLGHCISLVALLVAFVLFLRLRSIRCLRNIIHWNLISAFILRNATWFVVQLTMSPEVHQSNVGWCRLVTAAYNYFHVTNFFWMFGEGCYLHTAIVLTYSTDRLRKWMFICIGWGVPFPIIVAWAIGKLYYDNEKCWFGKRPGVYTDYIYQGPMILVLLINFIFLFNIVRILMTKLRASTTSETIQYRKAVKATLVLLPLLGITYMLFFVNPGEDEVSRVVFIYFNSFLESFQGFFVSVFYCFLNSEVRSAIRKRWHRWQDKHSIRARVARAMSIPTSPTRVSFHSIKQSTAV
The description is as §1. The gist of the method: as §2

In data set [1], `CCCCN(CC)c1cc(C)nc2c1NC(=O)CN2c1c(Cl)cc(C#N)cc1Cl` yielded an IC50 of 3.3 nM.

As to `CCCN(CC1CCC1)c1cc(C)nc2c1NC(=O)CN2c1ccc(C#N)cc1Cl`, the IC50 in data set [1] stood at 1.8 nM.

As for `CCCCN(CC)c1cc(C)nc2c1NC(=O)CN2c1cc(F)c(OC)cc1Cl`, the IC50 in data set [1] is 0.5 nM. Compared with the last molecule, the IC50 is about 3.6-fold lower.

In data set [1], `CCN(CCCC#N)c1cc(C)nc2c1NC(=O)CN2c1ccc(OC)cc1C` gave an IC50 of 92 nM.

As to `CCCCN(CC)c1cc(C)nc2c1NC(=O)CN2c1ccc(C(C)C)cc1Br`, in data set [1], the 50% inhibitory concentration (IC50) worked out at 0.7 nM.

In the case of `CCCCN(CC)c1cc(C)nc2c1NC(=O)CN2c1ccc(OC)nc1C`, in [1], the IC50 worked out at 4.2 nM.

`CCN(c1cc(C)nc2c1NC(=O)CN2c1cc(F)c(OC)cc1Cl)C(C)C`: the IC50 in [1] is 1.5 nM.

As to `COCCN(CCOC)c1cc(C)nc2c1NC(=O)CN2c1ccc(C(C)C)cc1Cl`, the IC50 in [1] is 18 nM.

On to `CCCCN(CC)c1cc(C)nc2c1NC(=O)CN2c1ccc(OC)nc1OC`, for which the “Mean free plasma concentration” value in [2] is 0.36 nM; in [5] it was 1.02 nM; in data set [12] it was 0.05 nM. Also, the bioavailability in [3] was 24%. For the same molecule, the results for the IC50 in [1] and in data set [10] were 0.82 nM and 38.7 nM, respectively. Besides, the inhibition was 53% in [4], 47% in data set [7] and 49% in data set [19]. Moreover, the T1/2 in data set [6] turned out to be 27.6 h. Besides, the concentration in data set [8] is 3.1 nM; in [9], 61.5 nM; in data set [20] it was 21.7 nM. Also, the Occupancy in data set [11] was 23%; in [13], 17%; in [16], 59%. Besides, the results for the “Decrease in exit latency” value in the data set with Rattus norvegicus [14], in the data set on Rattus norvegicus [17] and in the data set with Rattus norvegicus [21] were 14%, 0% and 81%, respectively. The same molecule came in with a Volume of distribution in data set [15] of 40.6 L/kg. For the same molecule, the Clearance in [18] amounted to 27.8 mL/min/kg.

In turn, `Cc1cc(N2CCOCC2)c2c(n1)N(c1ccc(C(C)C)cc1Br)CC(=O)N2` came in with an IC50 in [1] of 126 nM. This counts as sub-micromolar.

For `CCCCN(CC)c1cc(C)nc2c1NC(=O)CN2c1ccc(Cl)cc1Cl`, in data set [1], the IC50 was 0.49 nM.

On to `CCCCNc1cc(C)nc2c1NC(=O)CN2c1ccc(OC)cc1Cl`, for which the IC50 in [1] is more than 1000 nM.

Take `CCCCN(CC)c1cc(C)nc2c1NC(=O)CN2c1ccc(C#N)cc1Cl`: the IC50 in data set [1] came out at 2.2 nM.

In turn, `CCCCN(CC)c1cc(C)nc2c1NC(=O)CN2c1ccc(OC)cc1Cl` showed an IC50 in [1] of 0.3 nM. Compared with the last molecule, the IC50 is about 7.3-fold lower.

Consider `CCCCN(CC)c1cc(C)nc(N(CC)c2ccc(C(C)C)cc2Br)n1`, for which, in data set [22], affinity was put at a Ki of 18 nM. This counts as double-digit nanomolar.

Consider `CCCCN(CC)c1cc(C)nc2c1NC(=O)CN2c1ccccc1Br`, for which the IC50 in [1] amounted to 7.1 nM.

Consider `CCN(CCCS(C)(=O)=O)c1cc(C)nc2c1NC(=O)CN2c1ccc(C(C)C)cc1Br`, for which, in data set [1], the IC50 came out at 305 nM.

In turn, `CCCN(CCOC)c1cc(C)nc2c1NC(=O)CN2c1ccc(C(C)C)cc1Cl` had an IC50 in [1] of 2.6 nM.

Consider `CCNc1cc(C)nc2c1NC(=O)CN2c1ccc(OC)cc1Cl`, for which the IC50 in data set [1] is more than 1000 nM.

With `CCCCN(CC)c1cc(C)nc2c1NC(=O)CN2c1ccc(Cl)cc1C#N`, the IC50 in data set [1] was 10 nM. That is a double-digit nanomolar value.

In [1], `CCCN(CCC)c1cc(C)nc2c1NC(=O)CN2c1ccc(C#N)cc1Cl` returned an IC50 of 1.2 nM.

In data set [1], `CCN(CC1CCCO1)c1cc(C)nc2c1NC(=O)CN2c1ccc(C(C)C)cc1Br` (stereo unspecified) showed an IC50 of 4.1 nM.

On to `CCCCN(CC)c1cc(C)nc2c1NC(=O)CN2c1ccc(OC)cc1C`, for which, in data set [1], the IC50 came to 0.92 nM.

As for `CCCCN(CC)c1cc(C)nc2c1NC(=O)CN2c1ccc(C(C)C)cc1`, the IC50 in data set [1] was 49 nM.

In the case of `CCCCN(CC)c1cc(C)nc2c1NC(=O)CN2c1ccc(C(C)C)cc1Cl`, the IC50 in data set [1] is 0.91 nM.

In data set [1], `CCC(CC)Nc1cc(C)nc2c1NC(=O)CN2c1ccc(Cl)cc1Cl` showed an IC50 of 198 nM.

The values above are taken from ChEMBL document CHEMBL1138815, “Synthesis, structure-activity relationships, and in vivo properties of 3,4-dihydro-1H-pyrido[2,3-b]pyrazin-2-ones as corticotropin-releasing factor-1 receptor antagonists” (J Med Chem, 2004).
